Measured values reported in ChEMBL document CHEMBL1137343, “4-arylazo-3,5-diamino-1H-pyrazole CDK inhibitors: SAR study, crystal structure in complex with CDK2, selectivity, and cellular effects” (J Med Chem, 2006).
The source made the active and inactive calls. The rule behind the calls is not given here.

What was measured:
[1] = molecular target: Mitogen-activated protein kinase 14 (Homo sapiens) (UniProt Q16539); test: Activity of SAPK2-alpha at 10 uM
Summary of the method: (§1)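 Radiometric kinase assay at 10 µM inhibitor, run in duplicate. c-Abl, CHK1, GSK3β, p70S6K, PKA and PKBα were run in 8 mM MOPS pH 7.0 with 0.2 mM EDTA. MAPK1 and SAPK2α were run in 25 mM Tris pH 7.5 with 0.02 mM EGTA. CK2 was run in 20 mM HEPES pH 7.6, 0.15 M NaCl, 0.1 mM EDTA, 2 mM DTT and 0.1% Triton X-100. All had 10 mM Mg-acetate, 10 µM ATP, [γ-33P]ATP and a peptide substrate; 40 min; H3PO4 stop; P30 filter; scintillation counting.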

HT-29 [2] = test: Cell cycle arrest in HT29 cells by accumulation at G0/G1 phase at 50 uM after 3 hrs; format: functional, Homo sapiens
Summary of the method: (§2)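 Subconfluent, asynchronous HT-29 cells were treated 3, 6 or 12 h, then pulsed with 10 µM BrdU for 30 min at 37 °C. Cells were fixed in ice-cold 70% ethanol, DNA denatured in 2 M HCl and neutralised with borate. Staining used FITC anti-BrdU, then propidium iodide (0.1 mg/mL) with RNase A. Analysis by flow cytometry with 488 nm laser.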

[3] = molecular target: Cyclin-dependent kinase 2/cyclin E (Homo sapiens, UniProt P24941); test: Inhibition of CDK2/Cyclin E in presence of 100 uM ATP; format: protein-complex assay
HT-29 [4] = test: Cell cycle arrest in HT29 cells by accumulation at G0/G1 phase at 50 uM after 6 hrs; format: functional, Homo sapiens; summary of the method: as §2
HT-29 [5] = test: Inhibition of EpCAM mRNA synthesis in HT29 cells measured as number of copies per 10^6 cells by RT PCR at 50 uM after 6 hrs; format: functional, Homo sapiens
Summary of the method: (§3)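 HT-29 cells (5 × 10⁶) treated for 3, 6 or 12 h; total RNA extracted with TRI reagent, 3 µg reverse transcribed with random primers and M-MLV RT (42 °C, 60 min). Absolute transcript copies quantified by TaqMan real-time PCR, 50 cycles, against diluted gene-specific amplicon standards (30–1 000 000 copies); duplicate PCR per sample; values are means of four determinations ± SD.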

[6] = molecular target: Cyclin-dependent kinase 4/cyclin D1 (Homo sapiens, UniProt P11802); test: Inhibition of CDK4/Cyclin D1 in presence of 100 uM ATP; format: protein-complex assay
[7] = molecular target: Mitogen-activated protein kinase 1 (Homo sapiens) (UniProt P28482); test: Activity of MAPK1 at 10 uM; summary of the method: as §1
MCF7 [8] = test: Increase in p21 WAF1 expression level in MCF7 cells at 50 uM after 24 hrs; format: functional, cell-based; details: Homo sapiens
Summary of the method: (§4)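 MCF7 cells were treated 24 h, lysed in Laemmli buffer and run on 10% SDS-PAGE. Proteins were blotted to nitrocellulose; loading checked with Ponceau-S; blocked with 5% milk in PBS-Tween. Specific antibodies applied overnight (pRb phosphosites Ser780, Ser807, Thr821; p53; p21WAF1), then peroxidase secondary at 1:2000 with ECL detection.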

HT-29 [9] = test: Inhibition of CEA mRNA synthesis in HT29 cells measured as number of copies per 10^6 cells by RT PCR at 50 uM after 12 hrs; format: functional, Homo sapiens
Summary of the method: (§5)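 HT-29 cells were treated 3, 6 or 12 h; total RNA extracted with TRI reagent. 3 µg RNA reverse-transcribed with random primers and M-MLV RT at 42 °C for 60 min. CEA transcripts quantified by TaqMan real-time PCR: 50 cycles of 95 °C 15 s and 65 °C 15 s. Absolute copies came from amplicon standards of 30 to 10^6 copies, expressed per 10^6 cells. Samples run in duplicate PCR; values average of four determinations ± SD.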

[10] = molecular target: Cyclin-dependent kinase 2/cyclin E (Homo sapiens) (UniProt P24864+P24941+O96020); test: Activity of CDK2/Cyclin E at 10 uM; format: protein-complex assay
MCF7 [11] = test: Increase in p53 expression level in MCF7 cells at 100 uM after 24 hrs; format: functional, cell-based; details: Homo sapiens; summary of the method: as §4
HOS = test: Viability of HOS cells at 100 uM; format: functional, Homo sapiens
Summary of the method: (§6)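 Cells grown in DMEM with 10% FCS and 4 mM glutamine at 37 °C, plated in 96-well format, preincubated 12 h, then exposed 72 h. Live cells measured by Calcein AM (1 h) fluorescence at 485/538 nm; % viable cells given at 100 µM compound.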

HT-29 [12] = test: Cell cycle arrest in HT29 cells by accumulation at S phase at 50 uM after 3 hrs; format: functional, Homo sapiens; summary of the method: as §2
HT-29 [13] = test: Cell cycle arrest in HT29 cells by accumulation at G2/M phase at 50 uM after 3 hrs; format: functional, Homo sapiens; summary of the method: as §2
HT-29 [14] = test: Inhibition of GAPDH mRNA synthesis in HT29 cells measured as number of copies per 10^6 cells by RT PCR at 50 uM after 6 hrs; format: functional, Homo sapiens; summary of the method: as §3
HT-29 [15] = test: Inhibition of GAPDH mRNA synthesis in HT29 cells measured as number of copies per 10^6 cells by RT PCR at 50 uM after 12 hrs; format: functional, Homo sapiens; summary of the method: as §3
G-361 = test: Viability of G361 cells at 100 uM; format: functional, Homo sapiens; summary of the method: as §6
[16] = molecular target: Casein kinase II (Homo sapiens) (UniProt P67870+P68400+P19784); test: Activity of CK2 at 10 uM; format: protein-complex assay; summary of the method: as §1
[17] = molecular target: Ribosomal protein S6 kinase (P70S6K) (Homo sapiens) (UniProt Q9UBS0+P23443); test: Activity of P70S6K at 10 uM; format: protein-complex assay; summary of the method: as §1
HT-29 [18] = test: Cell cycle arrest in HT29 cells by accumulation at S phase at 50 uM after 6 hrs; format: functional, Homo sapiens; summary of the method: as §2
K562 = test: Viability of K562 cells at 100 uM; format: functional, Homo sapiens; summary of the method: as §6
HT-29 [19] = test: Inhibition of CEA mRNA synthesis in HT29 cells measured as number of copies per 10^6 cells by RT PCR at 50 uM after 6 hrs; format: functional, Homo sapiens; summary of the method: as §5
[20] = molecular target: RAC-alpha serine/threonine-protein kinase (Homo sapiens) (UniProt P31749); test: Activity of PKBalpha at 10 uM; summary of the method: as §1
HT-29 [21] = test: Inhibition of GAPDH mRNA synthesis in HT29 cells measured as number of copies per 10^6 cells by RT PCR at 50 uM after 3 hrs; format: functional, Homo sapiens; summary of the method: as §3
MCF7 [22] = test: Increase in p53 expression level in MCF7 cells at 50 uM after 24 hrs; format: functional, cell-based; details: Homo sapiens; summary of the method: as §4
HT-29 [23] = test: Cell cycle arrest in HT29 cells by accumulation at G2/M phase at 50 uM after 12 hrs; format: functional, Homo sapiens; summary of the method: as §2
MCF7 (Homo sapiens) = test: Reduction of RNA polymerase 2 CTD phosphorylation in MCF7 cells after 24 hrs
HT-29 [24] = test: Cell cycle arrest in HT29 cells by accumulation at S phase at 50 uM after 12 hrs; format: functional, Homo sapiens; summary of the method: as §2
HT-29 [25] = test: Inhibition of EpCAM mRNA synthesis in HT29 cells measured as number of copies per 10^6 cells by RT PCR at 50 uM after 3 hrs; format: functional, Homo sapiens; summary of the method: as §3
[26] = molecular target: Cyclin-dependent kinase 2/cyclin A (Homo sapiens, UniProt P24941); test: Inhibition of CDK2/Cyclin A in presence of 100 uM ATP; format: protein-complex assay

Chain of Mitogen-activated protein kinase 14 (Homo sapiens) (Q16539 whole entry): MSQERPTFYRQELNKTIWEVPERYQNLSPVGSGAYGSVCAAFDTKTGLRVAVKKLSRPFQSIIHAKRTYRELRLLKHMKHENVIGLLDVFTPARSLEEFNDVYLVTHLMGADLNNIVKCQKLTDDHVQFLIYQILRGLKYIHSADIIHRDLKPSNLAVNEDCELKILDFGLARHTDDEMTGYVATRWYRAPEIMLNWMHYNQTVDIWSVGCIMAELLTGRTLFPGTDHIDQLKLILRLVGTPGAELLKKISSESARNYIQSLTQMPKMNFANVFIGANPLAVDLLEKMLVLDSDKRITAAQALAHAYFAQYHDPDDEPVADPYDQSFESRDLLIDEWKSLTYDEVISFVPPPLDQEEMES
Chain of RAC-alpha serine/threonine-protein kinase (Homo sapiens) (P31749 whole entry): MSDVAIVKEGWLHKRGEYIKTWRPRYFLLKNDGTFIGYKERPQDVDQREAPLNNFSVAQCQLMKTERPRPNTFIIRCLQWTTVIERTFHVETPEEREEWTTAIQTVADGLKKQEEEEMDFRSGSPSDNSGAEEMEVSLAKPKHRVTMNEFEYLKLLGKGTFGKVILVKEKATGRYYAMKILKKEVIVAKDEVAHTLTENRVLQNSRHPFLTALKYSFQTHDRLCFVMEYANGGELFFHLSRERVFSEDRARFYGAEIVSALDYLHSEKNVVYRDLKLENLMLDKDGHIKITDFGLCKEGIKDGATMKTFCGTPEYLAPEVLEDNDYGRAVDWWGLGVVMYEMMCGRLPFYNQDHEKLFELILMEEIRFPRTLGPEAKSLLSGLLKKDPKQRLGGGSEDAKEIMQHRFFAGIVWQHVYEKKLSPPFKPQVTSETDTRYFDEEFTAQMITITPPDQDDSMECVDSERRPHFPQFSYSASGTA
Chain of Cyclin-dependent kinase 4/cyclin D1 (P11802 whole entry): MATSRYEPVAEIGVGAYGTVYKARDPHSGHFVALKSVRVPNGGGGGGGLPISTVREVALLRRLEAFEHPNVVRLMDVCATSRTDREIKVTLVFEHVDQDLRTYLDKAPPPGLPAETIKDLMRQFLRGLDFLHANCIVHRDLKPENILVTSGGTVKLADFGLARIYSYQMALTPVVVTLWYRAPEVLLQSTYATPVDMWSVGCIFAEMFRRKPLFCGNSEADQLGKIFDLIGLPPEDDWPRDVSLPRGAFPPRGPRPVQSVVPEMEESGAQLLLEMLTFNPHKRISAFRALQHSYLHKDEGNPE
Chain of Cyclin-dependent kinase 4/cyclin D1 (P24385 whole entry, further chain): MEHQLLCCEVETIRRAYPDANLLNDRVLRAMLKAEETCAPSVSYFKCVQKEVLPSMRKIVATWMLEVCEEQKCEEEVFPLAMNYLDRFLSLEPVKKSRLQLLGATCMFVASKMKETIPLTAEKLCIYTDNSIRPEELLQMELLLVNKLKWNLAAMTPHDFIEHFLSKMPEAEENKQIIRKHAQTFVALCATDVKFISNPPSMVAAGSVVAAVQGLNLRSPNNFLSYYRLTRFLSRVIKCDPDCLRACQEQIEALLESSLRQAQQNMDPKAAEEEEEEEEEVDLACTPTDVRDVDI
Chain of Mitogen-activated protein kinase 1 (Homo sapiens) (P28482 whole entry): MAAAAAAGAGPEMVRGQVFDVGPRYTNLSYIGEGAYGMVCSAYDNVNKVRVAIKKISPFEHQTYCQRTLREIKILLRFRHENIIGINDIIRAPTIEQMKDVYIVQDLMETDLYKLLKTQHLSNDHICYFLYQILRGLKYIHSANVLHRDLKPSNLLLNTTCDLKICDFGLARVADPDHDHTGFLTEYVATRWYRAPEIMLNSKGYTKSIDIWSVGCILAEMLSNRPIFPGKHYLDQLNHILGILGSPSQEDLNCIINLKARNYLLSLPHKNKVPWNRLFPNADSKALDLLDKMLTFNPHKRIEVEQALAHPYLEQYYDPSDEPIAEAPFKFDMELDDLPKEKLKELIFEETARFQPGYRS

In the case of `Nc1n[nH]c(N)c1/N=N/c1ccc(O)cc1`, the residual activity [1] is reported as 82%, the Activity (HT-29 [2]) is reported as 32.9% and the IC50 [3] is reported as 20 µM. It also gave an Activity (HT-29 [4]) of 35.9%, an Activity (HT-29 [5]) of 5069600 and an IC50 [6] of 13.5 µM. For the same compound, the residual activity [7] was 99%, the Activity (MCF7 [8]) was “Active” and the Activity (HT-29 [9]) was 12005. The residual activity [10] was 31%, the Activity (MCF7 [11]) was “Active” and the Activity (HOS) was 22%. The Activity (HT-29 [12]) was 55.7%, the Activity (HT-29 [13]) was 11.4% and the Activity (HT-29 [14]) was 3785908. It also gave an Activity (HT-29 [15]) of 1811960, an Activity (G-361) of 8.3% and a residual activity [16] of 65%. For the same compound, the residual activity [17] was 51%, the Activity (HT-29 [18]) was 54.2% and the Activity (K562) was 23%. For the same compound, the Activity (HT-29 [19]) was 22620, the residual activity [20] was 100% and the Activity (HT-29 [21]) was 3342533. For the same compound, the Activity (MCF7 [22]) was “Active”, the Activity (HT-29 [23]) was 6.8% and the Activity (MCF7 (Homo sapiens)) was “Active”. It also gave an Activity (HT-29 [24]) of 66%, an Activity (HT-29 [25]) of 6047138 and an IC50 [26] of 69 µM.
